HNF4A DNA FP: change in binding of human HNF4 alpha to DNA; P41235; HNF4a-FITC DNA binding, fluorescence polarization, 1 h; activity change, % at 10 µM; 0.3% of 360,000 active; in the data active = activity change above about 30%, passing the limit was not always enough
Target sequence (P41235 whole entry, looked up): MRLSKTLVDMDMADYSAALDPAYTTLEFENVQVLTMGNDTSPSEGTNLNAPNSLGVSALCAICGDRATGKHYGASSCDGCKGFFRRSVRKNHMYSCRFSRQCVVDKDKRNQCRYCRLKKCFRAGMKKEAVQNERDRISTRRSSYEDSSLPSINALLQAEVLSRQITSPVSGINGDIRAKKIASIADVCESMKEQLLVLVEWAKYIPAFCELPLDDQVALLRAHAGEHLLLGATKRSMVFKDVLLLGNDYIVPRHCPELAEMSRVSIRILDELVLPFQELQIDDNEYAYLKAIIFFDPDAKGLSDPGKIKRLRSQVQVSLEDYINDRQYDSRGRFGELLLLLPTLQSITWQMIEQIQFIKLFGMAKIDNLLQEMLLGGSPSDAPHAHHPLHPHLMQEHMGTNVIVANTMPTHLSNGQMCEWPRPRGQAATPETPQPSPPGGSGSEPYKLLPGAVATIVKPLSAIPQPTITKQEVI
Myeloid diff MLP: myeloid differentiation induction; calls only at 10 µM; 1% of 360,000 active; ER-HoxA9 myeloid progenitors, lysozyme-GFP differentiation, flow cytometry;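 active = normalized GFP-positive differentiation at or above the plate's own cutoff, the solvent-only control mean plus 3 SD; inconclusive = no clear call, values can overlap the other calls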;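 also: cells exposed to compound for four days before flow analysis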
H9c2 protect: protects H9c2 cardiomyocytes from peroxide injury | 0.63% of 360,000 active | protection from H2O2 cell death, % at 20 µM | H2O2 injury protection, ATPLite, 2 h;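 active = compounds giving at least 50% protection of heart cells from peroxide-induced death in the single-dose screen, raw or plate-pattern-corrected value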;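 also: 0% = DMSO wells with peroxide and 100% = DMSO wells without peroxide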
SENP1 inh: SENP1 (human) catalytic domain inhibition; Q9P0U3; recombinant SENP1 catalytic domain, CyPet-SUMO1-YPet FRET cleavage; inhibition, % at 10 µM; 0.21% of 360,000 active; AID 624204;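 active = inhibition at least 30% at 10 µM, raw YFP signal under a set limit, fluorescence ratio 0.5 to 1.5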;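 also: 0% = enzyme with DMSO and 100% = no enzyme wells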
Target sequence (Q9P0U3 419-644 limits assumed): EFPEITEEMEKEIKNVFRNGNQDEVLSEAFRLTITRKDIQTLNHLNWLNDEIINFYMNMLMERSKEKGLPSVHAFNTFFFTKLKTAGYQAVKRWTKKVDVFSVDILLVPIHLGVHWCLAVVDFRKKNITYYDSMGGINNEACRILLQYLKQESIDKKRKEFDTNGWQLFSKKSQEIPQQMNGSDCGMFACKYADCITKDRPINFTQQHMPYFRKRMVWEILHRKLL
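Test system: hSENP1 catalytic domain, recombinant; Amount: 20 pM final SENP1 enzyme; Medium: Tris pH 8 buffer plus EDTA, NaCl, BME, BSA, NP40, catalase; Schedule: 50 min enzyme reaction, room temperature, light-protected; Technique: FRET fluorescence in CFP and YFP emission channels; Controls: no-enzyme wells low, DMSO-plus-enzyme wells high control.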
Granule exo inh: blocks lytic granule exocytosis; TALL-104 LAMP-1 surface exposure, flow cytometry; cells stimulated with thapsigargin and PMA; inhibition, % at 10 µM; 0.66% of 360,000 active;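 active = inhibition above about 55%, limit read from the data; inconclusive = no clear call, values can overlap the other calls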
Pemphigus Ab inh: human desmoglein-3 autoantibody binding inhibition. P32926. DSG3-coupled beads, scFv-anti-DSG3-GFP binding, flow cytometry; stronger effect = lower value. binding (percent of control), % at 10 µM. 0.48% of 310,000 active. AID 588358;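 active = binding more than 3 SD below its plate's average and above zero; inconclusive = below that plate limit but binding exactly zero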;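 also: hits lower antibody fragment binding to DSG3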
Granule exo CP1: blocks lytic granule exocytosis | AID 651954 | shares compounds with Granule exo inh | inhibition, % at 10 µM | TALL-104 cells, LAMP-1 externalization, flow cytometry; stimulated with PMA plus thapsigargin | 11% of 1,500 active; in the data active = inhibition above about 60%;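 also: 0% = stimulated vehicle wells and 100% = unstimulated wells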
HNF4A confirm: change in binding of human HNF4 alpha to DNA, retest | shares compounds with HNF4A DNA FP | HNF4A-FITC DNA binding, fluorescence polarization, 1 h | activity change, % at 12.5 µM | 99% of 210 active; call rule not given here
Starred values were filed as active, the others as inactive; i = inactive; ? = inconclusive; · = not tested or not shown; + = active, no number. The list is not random: actives were taken first. Their share in the collection is about 3%.

SMILES | HNF4A DNA FP | Myeloid diff MLP | H9c2 protect | SENP1 inh | Granule exo inh | Pemphigus Ab inh | Granule exo CP1 | others
COc1cc(O)c(C(CC(=O)N2CCCC(C)C2)c2cc(OC)c(OC)c(OC)c2)c(OC)c1 (centres undefined) | 0.6 | i | 20.9 | 4.1 | 58.2* | 97.4 | -15.3
CC(=O)Nc1nonc1-c1nc2ccccc2n1CCC(C)C | -0.4 | i | -4.6 | -3.7 | 9.0 | 106.4 | ·
Cc1ccc(C(=O)N2CC(=O)Nc3ccc(F)cc3C2c2ccc(F)cc2)cc1[N+](=O)[O-] (centres undefined) | -2.0 | i | -0.9 | 0.2 | 26.1 | · | ·
CCOc1ccc2[nH]c3c(N4CCc5ccccc5C4)ncnc3c2c1 | 0.6 | ? | -8.2 | -9.6 | 96.6* | 99.2 | 98.4*
Nn1c(SCC(=O)Nc2ccccc2C(F)(F)F)nncc1=O | -4.1 | i | -1.3 | -0.2 | -2.3 | 98.3 | ·
Cc1ccc(S(=O)(=O)N(C)C[C@H]2Oc3cc(C#Cc4ccccc4)ccc3S(=O)(=O)N([C@H](C)CO)C[C@@H]2C)cc1 | 3.7 | i | -9.7 | -58.5 | 3.5 | · | ·
O=C(C(=O)N1CCN(C(=O)OCc2ccccc2)CC1)c1cccs1 | -1.3 | i | · | -1.1 | -6.6 | · | ·
Cc1ccc(-c2nnc(-c3ccc(NC(=O)c4ccco4)cc3)o2)cc1 | 3.5 | i | -19.8 | 1.3 | 88.5* | · | -0.7
COC(=O)Nc1ccc(S(=O)(=O)NC2CCS(=O)(=O)C2)cc1 (centres undefined) | -2.5 | i | -5.4 | 0.6 | 64.2* | 103.9 | -14.4
COc1ccc2[nH]c3c(C)c4ccncc4c(C)c3c2c1 | 25.2 | ? | 2.1 | -20.1 | 70.2* | · | 18.0
COc1ccccc1CC(=O)c1ccc(OCc2ccccc2)cc1 | -1.0 | i | -19.3 | 1.8 | 81.1* | 99.8 | -9.1
CCC1Oc2ccc(C)cc2N(CC(=O)N(Cc2ccc(C)o2)C2CCCC2)C1=O (centres undefined) | -3.2 | i | -24.2 | -4.1 | 65.5* | 105.8 | 10.3
COc1cc(C(c2nnnn2C(C)(C)C)N2CCN(c3nc4ccccc4s3)CC2)ccc1O (centres undefined) | 0.6 | i | 18.0 | -0.7 | 58.1* | 85.8 | 37.0
CCOC(=O)c1c(CSc2ccc(CC)cc2)oc2ccc(O)c(CN(C)C)c12 | 3.4 | i | -22.6 | 0.6 | 80.4* | 98.9 | 42.6
Cc1nonc1NC(=O)CSc1nc2ccccc2o1 | 3.0 | i | 3.5 | 1.1 | -3.8 | 95.5 | ·
COC(=O)C(C)(C)NC(=O)c1cccs1 | -0.2 | i | 3.4 | 0.2 | 0.0 | 102.5 | ·
O=C(Cn1cc(/C=N/NC(=O)c2cccc3ccccc23)c2ccccc21)Nc1ccc(F)cc1 | 45.9* | i | 5.1 | -2.4 | -3.0 | 133.8 | · | HNF4A confirm=90.1*
CCN1CCN(c2ccccc2NC(=O)c2ccc(-n3cccn3)cc2)CC1 | 3.9 | i | 10.0 | -8.9 | 3.8 | · | ·
Clc1ncnc2c1oc1ccccc12 | -2.5 | i | -27.0 | 4.9 | 72.4* | 113.0 | -3.8
COc1ccc(CC(=O)NC(C)c2nnc(SCC(=O)c3ccc(OC)cc3)n2C)cc1 (centres undefined) | 1.4 | i | -3.6 | -0.6 | 1.4 | 111.8 | ·
COCCn1c(-c2ccco2)csc1=Nc1cccnc1 | -6.7 | i | 2.7 | -0.4 | -0.2 | 95.8 | ·
O=C1c2ccccc2C(=O)N1Nc1ccccc1 | -0.1 | i | -5.1 | 0.5 | 0.6 | 98.9 | ·
COc1ccccc1OCCn1cc(C(=O)C(C)C)c2ccccc21 | 1.6 | i | 1.9 | -0.6 | 59.7* | 92.3 | -13.3
CC1=NOC(=O)/C1=C/c1ccc(-c2ccc(Cl)cc2)o1 | -1.6 | · | -18.5 | -5.9 | 77.9* | 74.7 | 100.9*
COc1ccc2c(Cl)c(C(=O)N/N=C/c3ccc4c(c3)OCO4)sc2c1 | -8.9 | i | -5.0 | -0.2 | -2.8 | 98.9 | ·
SMILES | HNF4A DNA FP | Myeloid diff MLP | H9c2 protect | SENP1 inh | Granule exo inh | Pemphigus Ab inh | Granule exo CP1 | others
C[C@H](NC(=O)Cc1cccc2ccccc12)C(=O)N1CCOCC1 | 2.2 | i | 2.2 | -1.4 | 3.7 | 129.9 | ·
CCN(CC)c1ccc2cc(-c3nc(-c4cc5ccccc5oc4=O)cs3)c(=O)oc2c1 | -103.8 | + | -10.0 | -37.7 | 81.3* | 191.8 | 13.9
COc1ccccc1CN1C[C@@H]2C[C@@H](C3=Cc4cc(Cl)ccc4OC3)N3CCC[C@@]23C1=O | 1.5 | i | 0.1 | -10.9 | 55.5* | 103.2 | -1.6
Cn1nc(C(F)(F)F)c2cc(C(=O)Nc3ccc(C(F)(F)F)cc3)sc21 | -1.5 | i | -14.7 | -0.7 | 85.5* | · | 2.5
N#C/C(=C\c1ccc(-c2ccccc2C(=O)O)o1)c1nc2ccccc2[nH]1 | 43.5* | i | 8.3 | -27.4 | ? | 101.0 | · | HNF4A confirm=91.1*
COc1c(S(=O)(=O)NCCCn2ccnc2)ccc(Cl)c1Cl | -0.8 | i | -0.1 | -3.6 | -1.3 | 109.0 | ·
Cc1c(C(=O)N(C)C2CCCCC2)sc2ncnc(N3CCN(c4ccccc4F)CC3)c12 | 2.1 | i | 0.1 | -1.3 | 85.1* | 79.3 | -14.2
CCOC(=O)/C=C/C(=O)OCC(=O)Nc1ccc([N+](=O)[O-])cc1 | -4.1 | i | 6.8 | 2.2 | -1.9 | 94.0 | ·
CS(=O)(=O)N(Cc1ccc(C(=O)Nc2ccccc2Sc2ccccc2)cc1)c1ccccc1 | 0.4 | i | -10.6 | 4.1 | 85.1* | 96.3 | -1.5
O=C(Nc1ccc2nc(-c3cccs3)c(-c3cccs3)nc2c1)NC1CC1 | 19.1 | i | 3.9 | -24.2 | 98.9* | 90.8 | 102.8*
C/C(=N\NC(=O)c1ccc(OC2OCCOC2Oc2ccc(C(=O)N/N=C(\C)c3ccncc3)cc2)cc1)c1ccncc1 (centres undefined) | 156.7* | i | -2.3 | 0.8 | -2.3 | 83.0 | · | HNF4A confirm=203.7*
Cc1onc(-c2ccccc2Cl)c1C(=O)N1CCC(Cc2ccccc2)CC1 | -1.3 | i | -18.3 | 2.3 | 84.3* | 101.1 | -11.6
O=C(N/N=C/c1c[nH]c2ccccc12)c1sc2ccccc2c1Cl | 1.3 | i | 2.3 | 26.5 | 1.7 | 108.3 | ·
COc1ccc(CNC(=O)C2CCCN(S(=O)(=O)c3ccc(Br)s3)C2)cc1 (centres undefined) | 1.6 | i | -3.5 | 3.8 | 68.8* | · | -13.8
COc1ccc(OCCOC(=O)c2nc3nccc(C)n3n2)cc1 | -1.5 | i | 1.0 | 0.7 | 58.0* | 87.3 | -3.8
O=c1c(Cl)c(N/N=C/c2ccc(Cl)cc2)cnn1-c1ccccc1 | 38.8* | i | -18.6 | 1.7 | 3.1 | 99.2 | · | HNF4A confirm=44.5*
CC1CC(C)CN(C(=O)c2ccc(-c3ccc([N+](=O)[O-])cc3)o2)C1 (centres undefined) | -0.6 | ? | -9.7 | 0.7 | 73.9* | 101.0 | -11.9
CN(/C=C/C(=C\C=[N+](C)c1ccccc1)OCCCS(=O)(=O)[O-])c1ccccc1 | 87.3* | i | -19.0 | -22.4 | 4.9 | 129.5 | · | HNF4A confirm=106.5*
O=C(O)CSc1ccc2nnc(-c3cccnc3)n2n1 | 1.4 | i | 2.5 | 0.6 | -2.3 | 95.4 | ·

Assay outcomes: PubChem, several laboratories
